Ecoli rRNA inh = inhibits bacterial ribosomal RNA function over humanized ribosomes | GFP signal change (wild-type ribosome), % (test concentration not listed) | E. coli WT GFP vs humanized-ribosome RFP mutants, fluorescence, 24 h; hits give low values; DMSO median 0, no signal -100 | 350,000 tested, 1.6% active;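 active means significant combined selectivity score with lowered wild-type GFP, culture density cut under 30%, mutant RFP and density less affected; inactive means any of these conditions unmet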
Cneo AK release = Cryptococcus neoformans lysis via adenylate kinase release | 360,000 tested, 0.2% active | AID 651654 | lysis activity, % at 15 µM | C. neoformans lysis, adenylate kinase release luminescence, 4 h; normalised: neutral wells 0, clomiphene wells 100;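 active means mean lysis activity across replicates of at least 80%, whatever share of replicates individually reach that level; inactive means mean lysis activity below 80%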
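Assay system: log-phase C. neoformans yeast / Quantity: yeast cell density of 5 × 10^6 cells/mL / Medium: fresh YPD growth medium / Compound: single dose / Timing: static 4 h at 37 °C with compound, 1 h detection / Measured by: adenylate kinase release luminescence / Read-out: lysis from increased AK signal / Benchmarks: Clomiphene as positive lysis control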
DENV2 CPE rescue = inhibitors of DENV2 cytopathic effect; DENV2-infected cells, cytopathic effect rescue, plate reader; CPE inhibition, % at 9.99 µM; 350,000 tested, 1.7% active; AID 651640; in the data active means CPE inhibition above about 20%, passing the limit was not always enough; inconclusive means no clear call, values can overlap the other calls; tested in BHK-21 cells;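 further: 0% = median of neutral control wells and 100% = median of positive control wells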
S100A4 MyoIIA = S100A4-myosin IIA interaction inhibition; P26447; S100A4/TAMRA-MyoIIA peptide fluorescence polarization; inhibition, % at 10.7 µM; 360,000 tested, 0.14% active;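 active means mean inhibition of at least 70% across replicates, with every replicate also reaching that level; inconclusive means mean inhibition reaches 70% but some replicates fall short; inactive means mean inhibition below 70%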
Target sequence (P26447 whole entry, looked up): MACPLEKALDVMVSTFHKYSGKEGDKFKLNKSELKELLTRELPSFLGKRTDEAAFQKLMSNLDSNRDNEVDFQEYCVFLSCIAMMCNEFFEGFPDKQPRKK
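System – human S100A4 monomer protein, biochemical binding assay · Buffer or medium – Calcium-containing HEPES buffer, pH 7.2 · Timing – 5 min between mix addition and reading · Also added – TAMRA-labelled myosin IIA heavy-chain peptide probe, 5 nM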
PfHsp90 set2 = reduces growth (ATP signal) of yeast expressing P. falciparum Hsp90; inhibition, % at 9.4 µM; AID 504621; S. cerevisiae expressing PfHsp90, BacTiter-Glo ATP, 48 h; yeast lacking PDR1 and PDR3 efflux regulators; 310,000 tested, 0.32% active;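 active means every replicate shows inhibition above about 80%, whatever the replicate mean, limit read from the data; inconclusive means mean inhibition reaches the set limit but some replicate falls short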;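 further: 0% = DMSO neutral controls and 100% = 20 µM radicicol positive controls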
MLL AF4-AF9 inh = MLL-AF4/AF9 protein interaction inhibition; P42568; AlphaScreen, biotin-AF4 peptide binding to FLAG-AF9; inhibition, % at 10 µM; 350,000 tested, 0.47% active; AID 651704;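 active means every replicate reaching a set inhibition limit, whatever the replicate mean, cut at about 25% in these data; inconclusive means mean inhibition reaches that limit but some replicates miss it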;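 further: 0% = plate neutral control median and 100% = total signal loss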
Numbers without * were called inactive; ? = inconclusive; nt = no result given; ! = not confirmed by another sample. The list is not random: actives were taken first. Their share in the collection is about 3.2%.

SMILES	Ecoli rRNA inh	Cneo AK release	DENV2 CPE rescue	S100A4 MyoIIA	PfHsp90 set2	MLL AF4-AF9 inh
C[C@@H]1CCCCO[C@@H](CN(C)C(=O)c2ccncc2)[C@@H](C)CN([C@H](C)CO)C(=O)c2cc(NC(=O)Cc3ccccc3)ccc2O1	17.2	0.3	23.9*!	1.6	nt	4.0
CCN(CC)S(=O)(=O)c1ccc(O)c(C(=O)OCC(=O)NC23CC4CC(CC(C4)C2)C3)c1	-20.6*	5.7	-5.9	3.1	16.1	-2.5
COc1ccccc1NC(=O)c1ccc2nc(-c3ccccc3)c(-c3ccccc3)nc2c1	nt	-0.3	nt	nt	15.3	nt
C[C@H](CO)N1C[C@H](C)[C@H](CN(C)Cc2ccncc2)Oc2cc(C#CC(C)(C)O)ccc2S1(=O)=O	0.8	-4.2	-2.0	-0.9	nt	-2.2
COc1ccccc1-c1ccc(SCc2ccc(C)cc2)nn1	-11.9	nt	1.6	-1.3	13.5	-3.8
Fc1ccccc1C1c2[nH]c3ccccc3c2CCN1CCCn1cccn1 (stereo not drawn)	-11.0	nt	31.3*	-4.4	12.8	12.9
C[C@H](CO)N1C[C@H](C)[C@H](CN(C)Cc2ccccc2)Oc2ccc(NC(=O)NC3CCCCC3)cc2C1=O	0.7	-1.3	-12.2	3.4	nt	3.7
CCCN(C)C[C@H]1OCCCC[C@H](C)Oc2ccc(NC(=O)CCC(F)(F)F)cc2C(=O)N([C@@H](C)CO)C[C@H]1C	0.3	nt	nt	nt	nt	nt
CNC[C@@H]1Oc2ccc(NC(=O)Cc3cn(C)c4ccccc34)cc2C(=O)N([C@@H](C)CO)C[C@@H]1C	8.1	nt	nt	nt	nt	nt
O=C(COc1cccc(NC(=O)c2cccs2)c1)c1ccc(F)cc1	-16.2	nt	14.1	-3.7	17.6	-0.8
COc1ccccc1/C=C1\SC(=S)N(CCC(=O)Nc2ccc(C(=O)O)c(O)c2)C1=O	-33.5	nt	9.2	1.5	-5.5	25.8*
CC[C@H](C)[C@H](NC(N)=O)C(=O)Nc1ccc(S(=O)(=O)NC(C)C)cc1	-22.4*	-3.3	-3.0	0.3	7.8	4.2
Cc1ccc(S(=O)(=O)NNC(=S)Nc2ccc(Cl)cc2)cc1	-27.7*	nt	2.6	0.7	-10.6	-0.1
O=Cc1ccc(O)c2ncccc12	nt	4.2	nt	nt	123.8*	nt
COc1ccc2c3c(n(C)c2c1)[C@H](CO)N(CC1CCCCC1)CC31CN(C(C)=O)C1	6.9	nt	4.8	nt	nt	-4.6
O=[N+]([O-])c1ccc(N2CCN(C(=S)NCc3ccc(Cl)cc3)CC2)cc1	-16.8	nt	-0.6	-0.6	-86.8	33.6*
Cc1ccc(CSc2nnc(C(F)(F)F)n2Cc2ccc(F)cc2)cc1	-27.1*	0.8	2.7	-3.1	-56.3	7.1
Cc1ccc(S(=O)(=O)N(C)C[C@@H]2OCCCC[C@@H](C)Oc3ccc(NS(=O)(=O)c4ccc(F)cc4)cc3C(=O)N([C@@H](C)CO)C[C@@H]2C)cc1	0.2	1.5	-1.7	4.0	nt	0.8
Cc1ccc(/C=N/Nc2nnc(Cl)c3ccccc23)cc1	-11.3	-3.9	-5.4	9.6	15.1	16.4
CCCN1C[C@H](C)[C@H](OC)CN(C)C(=O)c2ccc(NC(=O)c3ccccc3)cc2OC[C@@H]1C	-0.5	-0.5	0.4	2.8	nt	-3.0
O=C(COC(=O)c1ccc(Cl)nc1)Nc1ccc(N2CCCCC2)cc1	nt	-2.2	61.6*	4.1	-9.6	1.4
CCC1(c2ccccc2)NC(=O)N(CC(=O)Nc2ccccc2C(=O)N2CCCCC2)C1=O (stereo not drawn)	7.0	1.1	34.8*	-1.0	7.3	-1.8
N=c1c2c3c(sc2ncn1Cc1ccccc1)CCCC3	nt	nt	nt	nt	-22.9	nt

Source: PubChem BioAssay (Broad Institute)
